# Test results reported in ChEMBL document CHEMBL1155036, “Synthesis and biological activity of some new flavonyl-2,4-thiazolidinediones” (Bioorg Med Chem, 2008).
# How the values were obtained:
# [1] = system: INS1; assay: Insulinotropic activity in rat INS1 cells assessed as glucose-mediated insulin release at 1 ug/ml by radioimmunoassay relative to glucose; assay type: functional
# Procedure, shortened: (§1)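 Rat INS-1 cells are grown 4–6 days to half confluence in RPMI with 10% FCS and penicillin/streptomycin. Cells are washed, then incubated 90 min at 37 °C in KRBH (10 mM HEPES, 0.5% BSA) at 5.6 mM glucose, with or without compound. Secreted insulin is measured by radioimmunoassay with a rat insulin standard and corrected for solvent (ethanol, DMSO). Results are normalized to 5.6 mM glucose = 100%. Mean ± SEM, N = 4–8; ANOVA with Newman–Keuls.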
# [2] = system: INS1; assay: Insulinotropic activity in rat INS1 cells assessed as glucose-mediated insulin release at 10 ug/ml by radioimmunoassay relative to glucose; assay type: functional; procedure, shortened: as §1
# [3] = target: Aldo-keto reductase family 1 member B1 (Rattus norvegicus) (UniProt P07943); assay: Inhibition of rat kidney aldose reductase activity assessed as NADPH oxidation at 100 uM
# Procedure, shortened: (§2)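 Assay in 0.067 M phosphate buffer, pH 6.2, with NADPH (2 × 10^-5 M final) and DL-glyceraldehyde substrate (5 × 10^-5 M final). The 340 nm absorbance decrease is followed for 5 min at 37 °C. Drug is added from a 10^-4 M stock in 50% DMF/50% methanol. Percent inhibition is measured at this single drug concentration, and IC50 from a concentration series. Triplicates; mean ± SD of three experiments.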
# [4] = target: Aldo-keto reductase family 1 member B1 (Rattus norvegicus, UniProt P07943); assay: Inhibition of rat kidney aldose reductase activity assessed as NADPH oxidation; procedure, shortened: as §2
Compound,inhibition [3] [%],IC50 [4] [nM],Activity [1] [%],Activity [2] [%]
CCOC(=O)CN1C(=O)S/C(=C\c2ccc3oc(-c4ccccc4)cc(=O)c3c2)C1=O,14.4,–,93.28,98.52
O=C(O)CN1C(=O)S/C(=C\c2ccc(-c3cc(=O)c4ccccc4o3)cc2)C1=O,44.6,–,102.4,91.88
O=C1NC(=O)/C(=C/c2ccc3oc(-c4ccccc4)cc(=O)c3c2)S1,64.9,683,82.55,158.9
COc1ccc(Cl)cc1C(=O)NCCc1ccc(S(=O)(=O)NC(=O)NC2CCCCC2)cc1 [GLYBURIDE],–,–,179.6,–
O=C1NC(=O)/C(=C/c2cccc(-c3cc(=O)c4ccccc4o3)c2)S1,22.1,–,79.76,18.95
CCOC(=O)CN1C(=O)S/C(=C\c2cccc(-c3cc(=O)c4ccccc4o3)c2)C1=O,12.9,–,103.4,98.43
CCOC(=O)CN1C(=O)S/C(=C\c2ccc(-c3cc(=O)c4ccccc4o3)cc2)C1=O,6.74,–,106.2,128.6

# Now from value to compound, other results behind:
inhibition [3] [%],IC50 [4] [nM],Compound,Activity [1] [%],Activity [2] [%]
56.3,852,O=C(O)CN1C(=O)S/C(=C\c2ccc3oc(-c4ccccc4)cc(=O)c3c2)C1=O,101.3,80.92
86.6,415,O=C(O)CN1C(=O)S/C(=C\c2cccc(-c3cc(=O)c4ccccc4o3)c2)C1=O,98.1,84.09
88.7,432,O=C1NC(=O)/C(=C/c2ccc(-c3cc(=O)c4ccccc4o3)cc2)S1,55.7,23.79
